Here are results for seven molecules from ChEMBL document CHEMBL4396969, “Discovery of IACS-8803 and IACS-8779, potent agonists of stimulator of interferon genes (STING) with robust systemic antitumor efficacy” (Bioorg Med Chem Lett, 2019).

Calls of active or inactive are those of the source. The rule behind the calls is not given here.

Assay [1] relates to Mus musculus. As to the kind of experiment: Antitumor activity against mouse B16-OVA cells implanted in mouse assessed as tumour regression in injected flank at 10 ug administered intratumorally on day 6, 9 and 12 post implantation. Format: functional, cell-based. The essentials: (§1)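 Mice (n=5 per group) implanted bilaterally with 1×10^5 B16-Ova cells; 10 µg CDN injected intratumorally into one flank only on days 6, 9 and 12 post implantation. Tumor regression followed in injected and contralateral untreated flanks; cure of both tumors recorded.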

For assay [2], the target named is T1, Stimulator of interferon genes protein (Mus musculus) (UniProt Q3TBT3).
T1 sequence (whole entry): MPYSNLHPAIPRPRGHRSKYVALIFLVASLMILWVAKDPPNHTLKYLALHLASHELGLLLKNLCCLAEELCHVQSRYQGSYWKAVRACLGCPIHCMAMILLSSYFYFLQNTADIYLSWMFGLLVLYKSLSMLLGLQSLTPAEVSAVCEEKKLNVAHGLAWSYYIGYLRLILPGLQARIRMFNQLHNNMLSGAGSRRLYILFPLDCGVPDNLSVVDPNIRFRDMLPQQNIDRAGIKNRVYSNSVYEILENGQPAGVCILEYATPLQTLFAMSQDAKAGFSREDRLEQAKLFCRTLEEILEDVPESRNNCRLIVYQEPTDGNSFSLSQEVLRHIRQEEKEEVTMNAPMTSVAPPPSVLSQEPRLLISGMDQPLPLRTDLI
Nature of the assay: Agonist activity at STING in mouse J774 cells assessed as stimulation of IRF3 pathway measured after 20 hrs by luciferase reporter gene assay. The assay is classed as cell-based. The method, boiled down: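 J774-Dual reporter cells (stably carrying inducible NF-kB and IRF3 reporter constructs), 5×10^4 per well, given CDN at 1 µg/mL for 20 hours; IRF3 pathway activity read by luciferase assay.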

The test system of assay [3] is Mus musculus. As to the kind of experiment: Antitumor activity against mouse B16-OVA cells implanted in mouse assessed as higher number of mouse cured of tumors at 10 ug administered intratumorally on day 6, 9 and 12 post implantation. The assay is classed as functional, cell-based. The essentials:
as §1

Assay [4] concerns Mus musculus. Nature of the assay: Antitumor activity against mouse B16-OVA cells implanted in mouse assessed as tumour regression in contralateral flank at 10 ug administered intratumorally on day 6, 9 and 12 post implantation. Format: functional, cell-based. The method, boiled down:
as §1

With `Nc1ncnc2c1ncn2[C@@H]1O[C@@H]2CO[P@@](=O)(S)O[C@@H]3[C@H](O)[C@@H](CO[P@@](=O)(S)O[C@H]2[C@H]1F)O[C@H]3n1cnc2c(N)ncnc21`, the result (in the assay on Mus musculus [1]; in assay [2]; with Mus musculus [3]; in the assay on Mus musculus [4]) was Active.
For the molecule `Nc1ncnc2c1ccn2[C@@H]1O[C@@H]2CO[P@](=O)(S)O[C@@H]3[C@H](O)[C@@H](CO[P@@](=O)(S)O[C@H]2[C@H]1O)O[C@H]3n1cnc2c(N)ncnc21`, the result in assay [2] was Active.
As for `Nc1ncnc2c1ccn2[C@@H]1O[C@@H]2CO[P@@](=O)(S)O[C@@H]3[C@H](O)[C@@H](CO[P@@](=O)(S)O[C@H]2[C@H]1O)O[C@H]3n1cnc2c(N)ncnc21`, the result (in the assay with Mus musculus [1]; in assay [2]; in the assay on Mus musculus [3]; in the assay on Mus musculus [4]) was Active.
Take `Nc1ncnc2c1ncn2[C@@H]1O[C@@H]2CO[P@](=O)(S)O[C@@H]3[C@H](O)[C@@H](CO[P@@](=O)(S)O[C@H]2[C@H]1F)O[C@H]3n1cnc2c(N)ncnc21`: the result in assay [2] was Active.
As to `Nc1nc2c(ncn2[C@@H]2O[C@@H]3COP(=O)(O)O[C@H]4[C@@H](O)[C@H](n5cnc6c(N)ncnc65)O[C@@H]4COP(=O)(O)O[C@@H]2[C@@H]3O)c(=O)[nH]1`, the result in the assay on Mus musculus [1], with Mus musculus [3] and in the assay on Mus musculus [4] was Active.
In the case of `Nc1ncnc2c1ccn2[C@@H]1O[C@@H]2CO[P@@](=O)(S)O[C@H]3[C@@H](O)[C@H](n4cnc5c(N)ncnc54)O[C@@H]3CO[P@](=O)(S)O[C@@H]1[C@@H]2O`, in assay [2], the result was Active.
With `Nc1ncnc2c1ccn2[C@@H]1O[C@@H]2CO[P@@](=O)(S)O[C@H]3[C@@H](O)[C@H](n4cnc5c(N)ncnc54)O[C@@H]3CO[P@@](=O)(S)O[C@@H]1[C@@H]2O`, the result in assay [2] was Active.
